Experimental data from ChEMBL document CHEMBL4229468, “Novel cinnamaldehyde-based aspirin derivatives for the treatment of colorectal cancer” (Bioorg Med Chem Lett, 2018).

Columns and labels:
HCT-8 [1] = experiment: Antiproliferative activity against human HCT8 cells after 72 hrs by MTT assay; format: functional, cell-based; details: HCT-8, 72 h
In short: (§1)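 MTT proliferation assay (details in supplement); positive control 5-FU; mixture comparator ASA + CA physical mixture at 1:1 mole ratio; IC50 = concentration inhibiting 50% of proliferation; mean ± SD from three independent experiments.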

HCT-8 [2] = experiment: Antiproliferative activity against human HCT8 cells after 72 hrs in presence of cinnamaldehyde by MTT assay; format: functional, cell-based; details: HCT-8, 72 h; in short: as §1
DLD-1 = experiment: Antiproliferative activity against human DLD1 cells after 72 hrs by MTT assay; format: functional, cell-based; details: DLD-1, 72 h
In short: (§2)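 MTT proliferation assay on colorectal cancer (DLD-1) or non-tumorigenic colon (CCD841) cells. IC50 is the drug concentration inhibiting 50% of cell proliferation, given as the mean ± SD of three independent experiments.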

CCD-841CoN = experiment: Antiproliferative activity against human CCD-841-CoN cells after 72 hrs by MTT assay; format: cell-based; in short: as §2
HCT-8 [3] = experiment: Potency index, ratio of 5-FU IC50 to test compound IC50 for human HCT8 cells; format: functional
[4] = Selectivity index, ratio of IC50 for human CCD-841-CoN cells to IC50 for human HCT8 cells; format: toxicity; details: CCD-841-CoN cells versus HCT8 cells, read-out: Ratio IC50
[5] = Selectivity index, ratio of IC50 for human CCD-841-CoN cells to IC50 for human DLD1 cells; format: toxicity; details: CCD-841-CoN cells versus DLD1 cells, read-out: Ratio IC50
In short: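 MTT IC50 in DLD-1 and non-tumorigenic CCD841 colon cells; IC50 = concentration inhibiting 50% proliferation; mean ± SD, three independent experiments.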

HCT-8 [6] = experiment: Antitumor activity against human HCT8 cells xenografted in BALB/c nude mouse assessed as tumor weight at 60 mg/kg, ip administered daily for 32 days measured every 4 days during compound dosing relative to control; format: functional
In short: (§3)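 HCT-8 cells inoculated subcutaneously; after solid tumours established, mice randomized to daily intraperitoneal dosing at 60 mg/kg or vehicle Tween 80/PBS (5:95) for 32 consecutive days; tumour volume, tumour weight and body weight recorded; n = 6 per group; mean ± SD; P vs vehicle.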

Mus musculus = experiment: Toxicity in BALB/c nude mouse xenografted with human HCT8 cells assessed as change in body weight at 60 mg/kg, ip administered daily for 32 days; format: organism-based; details: in vivo, 768 h; in short: as §3
HCT-8 [7] = experiment: Cell cycle arrest in human HCT8 cells assessed as accumulation at G1 phase after 24 hrs by propidium iodide staining-based flow cytometric method; format: functional
HCT-8 [8] = experiment: Cell cycle arrest in human HCT8 cells assessed as accumulation at G1 phase at 3 uM after 24 hrs by propidium iodide staining-based flow cytometric method (reference value: 40.05%); format: functional
HCT-8 [9] = experiment: Cell cycle arrest in human HCT8 cells assessed as accumulation at S phase at 3 uM after 24 hrs by propidium iodide staining-based flow cytometric method (reference value: 36.19%); format: functional
HCT-8 [10] = experiment: Cell cycle arrest in human HCT8 cells assessed as accumulation at G2 phase at 3 uM after 24 hrs by propidium iodide staining-based flow cytometric method (reference value: 23.77%); format: functional
HCT-8 [11] = experiment: Cell cycle arrest in human HCT8 cells assessed as accumulation at G1 phase at 6 uM after 24 hrs by propidium iodide staining-based flow cytometric method (reference value: 40.05%); format: functional
HCT-8 [12] = experiment: Cell cycle arrest in human HCT8 cells assessed as accumulation at S phase at 6 uM after 24 hrs by propidium iodide staining-based flow cytometric method (reference value: 36.19%); format: functional
HCT-8 [13] = experiment: Cell cycle arrest in human HCT8 cells assessed as accumulation at G2 phase at 6 uM after 24 hrs by propidium iodide staining-based flow cytometric method (reference value: 23.77%); format: functional
HCT-8 [14] = experiment: Cell cycle arrest in human HCT8 cells assessed as accumulation at G1 phase at 12 uM after 24 hrs by propidium iodide staining-based flow cytometric method (reference value: 40.05%); format: functional
HCT-8 [15] = experiment: Cell cycle arrest in human HCT8 cells assessed as accumulation at S phase at 12 uM after 24 hrs by propidium iodide staining-based flow cytometric method (reference value: 36.19%); format: functional
HCT-8 [16] = experiment: Cell cycle arrest in human HCT8 cells assessed as accumulation at G2 phase at 12 uM after 24 hrs by propidium iodide staining-based flow cytometric method (reference value: 23.77%); format: functional
HCT-8 [17] = experiment: Induction of apoptosis in human HCT8 cells after 24 hrs by annexin V-FITC/propidium iodide staining-based flow cytometric method; format: functional, cell-based
HCT-8 [18] = experiment: Induction of apoptosis in human HCT8 cells assessed as early apoptotic cells at 3 uM after 24 hrs by annexin V-FITC/propidium iodide staining-based flow cytometric method (reference value: 0.25%); format: functional
HCT-8 [19] = experiment: Induction of apoptosis in human HCT8 cells assessed as early apoptotic cells at 6 uM after 24 hrs by annexin V-FITC/propidium iodide staining-based flow cytometric method (reference value: 0.25%); format: functional
HCT-8 [20] = experiment: Induction of apoptosis in human HCT8 cells assessed as early apoptotic cells at 12 uM after 24 hrs by annexin V-FITC/propidium iodide staining-based flow cytometric method (reference value: 0.25%); format: functional
HCT-8 [21] = experiment: Induction of apoptosis in human HCT8 cells assessed as early apoptotic cells at 6 uM after 24 hrs in presence of ROS scavenger NAC by annexin V-FITC/propidium iodide staining-based flow cytometric method (reference value: 0.25%); format: functional
HCT-8 [22] = experiment: Induction of apoptosis in human HCT8 cells assessed as late apoptotic cells at 6 uM after 24 hrs in presence of ROS scavenger NAC by annexin V-FITC/propidium iodide staining-based flow cytometric method (reference value: 5.42%); format: functional
HCT-8 [23] = experiment: Induction of apoptosis in human HCT8 cells assessed as upregulation of cleaved caspase-3 levels after 24 hrs by Western blot method; format: functional, cell-based
In short: (§4)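 Cells treated 24 h with 0, 3, 6, 12 μM or control (0.1% DMSO); whole-cell lysates immunoblotted for cleaved caspase 3 and PARP.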

HCT-8 [24] = experiment: Induction of apoptosis in human HCT8 cells assessed as upregulation of cleaved PARP levels after 24 hrs by Western blot method; format: functional, cell-based; in short: as §4
HCT-8 [25] = experiment: Induction of reactive oxygen species formation in human HCT8 cells at 3 uM after 24 hrs by DCFH-DA dye-based flow cytometric method (reference value: 3.67%); format: functional
In short: (§5)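 Cells treated 24 h with 0, 3, 6 or 12 μM, stained with fluorogenic 2',7'-dichlorofluorescin diacetate; ROS level read by flow cytometry.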

HCT-8 [26] = experiment: Induction of reactive oxygen species formation in human HCT8 cells at 6 uM after 24 hrs by DCFH-DA dye-based flow cytometric method (reference value: 3.67%); format: functional; in short: as §5
HCT-8 [27] = experiment: Induction of reactive oxygen species formation in human HCT8 cells at 12 uM after 24 hrs by DCFH-DA dye-based flow cytometric method (reference value: 3.67%); format: functional; in short: as §5
HCT-8 [28] = experiment: Induction of apoptosis in human HCT8 cells assessed as late apoptotic cells at 3 uM after 24 hrs by annexin V-FITC/propidium iodide staining-based flow cytometric method (reference value: 2.40%)
HCT-8 [29] = experiment: Induction of apoptosis in human HCT8 cells assessed as late apoptotic cells at 6 uM after 24 hrs by annexin V-FITC/propidium iodide staining-based flow cytometric method (reference value: 2.40%)
HCT-8 [30] = experiment: Induction of apoptosis in human HCT8 cells assessed as late apoptotic cells at 12 uM after 24 hrs by annexin V-FITC/propidium iodide staining-based flow cytometric method (reference value: 2.40%)
HCT-8 [31] = experiment: Antiproliferative activity against human HCT8 cells after 72 hrs in presence of aspirin by MTT assay; format: functional, cell-based; details: HCT-8, 72 h
In short: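 MTT proliferation assay in HCT-8 colorectal cancer cells, run on a physical mixture with aspirin at a 1:1 mole ratio. IC50 is the concentration inhibiting 50% of cell proliferation, given as the mean ± SD of three independent experiments.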

## CC(=O)Oc1ccccc1C(=O)O [ASPIRIN]
HCT-8 [1]
  IC50: > 100 µM
HCT-8 [2]
  IC50: 15.6 µM

## CC(=O)Oc1ccccc1C(=O)Oc1ccc(F)cc1/C=C/C=O
HCT-8 [1]
  IC50: 2.6 µM
DLD-1
  IC50: 4.3 µM
CCD-841CoN
  IC50: 30.7 µM
HCT-8 [3]
  Ratio IC50: 11
[4]
  selectivity ratio: 11
[5]
  selectivity ratio: 7
HCT-8 [6]
  Activity: 47%
Mus musculus
  Activity: Non-Toxic
HCT-8 [7]
  Activity: Dose-dependent effect
HCT-8 [8]
  Activity: 43.17%
HCT-8 [9]
  Activity: 35.89%
HCT-8 [10]
  Activity: 20.94%
HCT-8 [11]
  Activity: 48.66%
HCT-8 [12]
  Activity: 38.71%
HCT-8 [13]
  Activity: 12.63%
HCT-8 [14]
  Activity: 51.62%
HCT-8 [15]
  Activity: 36.15%
HCT-8 [16]
  Activity: 12.23%
HCT-8 [17]
  Activity: Dose-dependent effect
HCT-8 [18]
  Activity: 8.69%
HCT-8 [19]
  Activity: 15.56%
HCT-8 [20]
  Activity: 15.84%
HCT-8 [21]
  Activity: 7.4%
HCT-8 [22]
  Activity: 5.58%
HCT-8 [23]
  Activity: Dose-dependent effect
HCT-8 [24]
  Activity: Dose-dependent effect
HCT-8 [25]
  Activity: 18.67%
HCT-8 [26]
  Activity: 25.07%
HCT-8 [27]
  Activity: 47.83%
HCT-8 [28]
  Activity: 5.42%
HCT-8 [29]
  Activity: 17.03%
HCT-8 [30]
  Activity: 27.71%

## CC(=O)Oc1ccc(F)cc1/C=C/C=O
HCT-8 [1]
  IC50: 10.5 µM

## CC(=O)Oc1ccccc1C(=O)Oc1ccccc1/C=C/C=O
HCT-8 [1]
  IC50: 20.3 µM

## COc1ccc(OC(=O)c2ccccc2OC(C)=O)c(/C=C/C=O)c1
HCT-8 [1]
  IC50: 9.3 µM

## O=C/C=C/c1ccccc1 [CINNAMALDEHYDE]
HCT-8 [1]
  IC50: 29.4 µM
HCT-8 [31]
  IC50: 15.6 µM

## CC(=O)Oc1ccccc1C(=O)Oc1ccc(C)cc1/C=C/C=O
HCT-8 [1]
  IC50: 8.5 µM

## COc1cccc(/C=C/C=O)c1OC(=O)c1ccccc1OC(C)=O
HCT-8 [1]
  IC50: 17.6 µM

## CC(=O)Oc1ccccc1C(=O)Oc1ccc(Br)cc1/C=C/C=O
HCT-8 [1]
  IC50: 5.6 µM

## O=c1[nH]cc(F)c(=O)[nH]1 [FLUOROURACIL]
HCT-8 [1]
  IC50: 28.9 µM
DLD-1
  IC50: 33 µM
CCD-841CoN
  IC50: 35.7 µM

## CC(=O)Oc1ccccc1C(=O)Oc1ccc(Cl)cc1/C=C/C=O
HCT-8 [1]
  IC50: 4.3 µM

## COc1ccc(/C=C/C=O)c(OC(=O)c2ccccc2OC(C)=O)c1
HCT-8 [1]
  IC50: 15.8 µM

## COC(=O)c1ccccc1OC(C)=O
HCT-8 [1]
  IC50: > 100 µM
